What was measured:
Assay type in all cases: functional
[1] = system: NCI-H522; assay: Growth inhibition of human NCI-H522 cells assessed as cell growth at 10 uM after 48 hrs by sulforhodamine B assay; conditions: NCI-H522, 48 h, read-out: Activity
[2] = system: RPMI-8226; assay: Growth inhibition of human RPMI8226 cells assessed as cell growth at 10 '-4 M after 48 hrs by sulforhodamine B assay; conditions: RPMI-8226, 48 h, read-out: Activity
[3] = system: SK-MEL-2; assay: Growth inhibition of human SK-MEL-2 cells assessed as growth inhibition at 10 uM after 48 hrs by sulforhodamine B assay; conditions: SK-MEL-2, 48 h, read-out: GI
[4] = system: HOP-92; assay: Growth inhibition of human HOP92 cells assessed as cell growth at 10 '-6 M after 48 hrs by sulforhodamine B assay; conditions: HOP-92, 48 h, read-out: Activity
[5] = system: A498; assay: Growth inhibition of human A498 cells assessed as cell growth at 10 '-6 M after 48 hrs by sulforhodamine B assay; conditions: A498, 48 h, read-out: Activity
Outline: (§1)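 Percent growth at each of the five concentrations of the 48 h continuous-exposure NCI SRB screen. Drug stocks were in DMSO at 400× the top final concentration and diluted in medium with gentamicin. Growth was calculated as [(Ti-Tz)/(C-Tz)]×100 when Ti ≥ Tz, or [(Ti-Tz)/Tz]×100 when Ti < Tz. Tz plates were fixed at drug addition; untreated wells served as control. Absorbance was read at 515 nm.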

[6] = system: SF-539; assay: Growth inhibition of human SF539 cells assessed as cell growth at 10 '-6 M after 48 hrs by sulforhodamine B assay; conditions: SF-539, 48 h, read-out: Activity
[7] = system: SK-MEL-5; assay: Growth inhibition of human SK-MEL-5 cells assessed as cell growth at 10 '-4 M after 48 hrs by sulforhodamine B assay; conditions: SK-MEL-5, 48 h, read-out: Activity
[8] = system: NCI-H522; assay: Growth inhibition of human NCI-H522 cells assessed as cell growth at 10 '-7 M after 48 hrs by sulforhodamine B assay; conditions: NCI-H522, 48 h, read-out: Activity
[9] = system: 786-0; assay: Growth inhibition of human 786-0 cells assessed as cell growth at 10 '-7 M after 48 hrs by sulforhodamine B assay; conditions: 786-0, 48 h, read-out: Activity; outline: as §1
[10] = system: IGROV-1; assay: Growth inhibition of human IGROV1 cells assessed as growth inhibition at 10 uM after 48 hrs by sulforhodamine B assay; conditions: IGROV-1, 48 h, read-out: GI
[11] = system: A549; assay: Growth inhibition of human A549 cells assessed as cell growth at 10 '-8 M after 48 hrs by sulforhodamine B assay; conditions: A549, 48 h, read-out: Activity; outline: as §1
[12] = system: MDA-MB-468; assay: Growth inhibition of human MDA-MB-468 cells assessed as cell growth at 10 '-7 M after 48 hrs by sulforhodamine B assay; conditions: MDA-MB-468, 48 h, read-out: Activity
[13] = system: U-251; assay: Growth inhibition of human U251 cells assessed as cell growth at 10 '-8 M after 48 hrs by sulforhodamine B assay; conditions: U-251, 48 h, read-out: Activity
[14] = system: K562; assay: Growth inhibition of human K562 cells assessed as cell growth at 10 '-6 M after 48 hrs by sulforhodamine B assay; conditions: K562, 48 h, read-out: Activity
[15] = system: A498; assay: Growth inhibition of human A498 cells assessed as cell growth at 10 '-5 M after 48 hrs by sulforhodamine B assay; conditions: A498, 48 h, read-out: Activity; outline: as §1
[16] = system: OVCAR-4; assay: Growth inhibition of human OVCAR4 cells assessed as cell growth at 10 '-4 M after 48 hrs by sulforhodamine B assay; conditions: OVCAR-4, 48 h, read-out: Activity
[17] = system: SK-MEL-28; assay: Growth inhibition of human SK-MEL-28 cells assessed as cell growth at 10 '-5 M after 48 hrs by sulforhodamine B assay; conditions: SK-MEL-28, 48 h, read-out: Activity
[18] = system: MDA-MB-435; assay: Growth inhibition of human MDA-MB-435 cells assessed as cell growth at 10 '-6 M after 48 hrs by sulforhodamine B assay; conditions: MDA-MB-435, 48 h, read-out: Activity
[19] = system: 786-0; assay: Growth inhibition of human 786-0 cells assessed as cell growth at 10 '-4 M after 48 hrs by sulforhodamine B assay; conditions: 786-0, 48 h, read-out: Activity; outline: as §1
[20] = system: HOP-92; assay: Growth inhibition of human HOP92 cells assessed as cell growth at 10 '-5 M after 48 hrs by sulforhodamine B assay; conditions: HOP-92, 48 h, read-out: Activity
[21] = system: NCI-H23; assay: Growth inhibition of human NCI-H23 cells assessed as growth inhibition at 10 uM after 48 hrs by sulforhodamine B assay; conditions: NCI-H23, 48 h, read-out: GI
[22] = system: SK-MEL-5; assay: Growth inhibition of human SK-MEL-5 cells assessed as cell growth at 10 '-8 M after 48 hrs by sulforhodamine B assay; conditions: SK-MEL-5, 48 h, read-out: Activity
[23] = system: SW-620; assay: Growth inhibition of human SW620 cells after 48 hrs by sulforhodamine B assay; conditions: SW-620, 48 h
[24] = system: NCI-H23; assay: Growth inhibition of human NCI-H23 cells after 48 hrs by sulforhodamine B assay; conditions: NCI-H23, 48 h
Outline: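 NCI 60-cell-line five-dose screen. Cells were plated at 5,000–40,000/well by doubling time and grown 24 h at 37 °C, 5% CO2. Time-zero plates were TCA-fixed. Drug from DMSO stock was tested at 0.01, 0.1, 1, 10 and 100 µM final for 48 h continuous exposure. Read-out was SRB at 515 nm. GI50 is the concentration giving 50% reduction in net protein increase versus untreated control.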

[25] = system: UO-31; assay: Growth inhibition of human UO31 cells assessed as cell growth at 10 '-8 M after 48 hrs by sulforhodamine B assay; conditions: UO-31, 48 h, read-out: Activity
[26] = system: A498; assay: Growth inhibition of human A498 cells assessed as growth inhibition at 10 uM after 48 hrs by sulforhodamine B assay; conditions: A498, 48 h, read-out: GI
Outline: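 Percent growth inhibition from the single 10^-5 M NCI-60 screen, reported as 100 minus growth percent. Growth percent was measured after 48 h drug exposure at 37 °C, 5% CO2, using TCA fixation, SRB staining and absorbance at 515 nm, against untreated controls and time-zero plates.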

[27] = system: LOX IMVI; assay: Growth inhibition of human LOXIMVI cells assessed as cell growth at 10 '-5 M after 48 hrs by sulforhodamine B assay; conditions: read-out: Activity
[28] = system: TK-10; assay: Growth inhibition of human TK10 cells assessed as cell growth at 10 '-5 M after 48 hrs by sulforhodamine B assay; conditions: TK-10, 48 h, read-out: Activity
[29] = system: T47D; assay: Growth inhibition of human T47D cells assessed as cell growth at 10 '-6 M after 48 hrs by sulforhodamine B assay; conditions: read-out: Activity
[30] = system: HCT-15; assay: Growth inhibition of human HCT15 cells assessed as growth inhibition at 10 uM after 48 hrs by sulforhodamine B assay; conditions: HCT-15, 48 h, read-out: GI
[31] = read-out: LD50 (the source's name)

Cc1nn(-c2ccc(Cl)cc2)c(=O)n1CCN1CCOCC1
growth at 10 µM [1]: 69%

Cc1cc(=O)oc2cc(OCCn3c(C)nn(-c4ccc(Cl)cc4)c3=O)ccc12
growth at 100 µM [2]: 45%
inhibition of growth at 10 µM [3]: 96.5%
growth at 1 µM [4]: 83%
growth at 1 µM [5]: 52%
growth at 1 µM [6]: 88%
growth at 100 µM [7]: 4%
growth at 0.1 µM [8]: 96%
growth at 0.1 µM [9]: 104%
inhibition of growth at 10 µM [10]: 40.3%
growth at 0.01 µM [11]: 97%
growth at 0.1 µM [12]: 90%
growth at 0.01 µM [13]: 98%
growth at 1 µM [14]: 53%
growth at 10 µM [15]: 8%
growth at 100 µM [16]: 40%
growth at 10 µM [17]: 33%
growth at 1 µM [18]: -8%
growth at 100 µM [19]: 15%
growth at 10 µM [20]: 55%
inhibition of growth at 10 µM [21]: 54.2%
growth at 0.01 µM [22]: 97%
GI50 [23]: 2.2 µM
TGI [23]: > 1 µM
CC50 [23, 31]: > 1 µM
GI50 [24]: 2.83 µM
TGI [24]: > 1 µM
CC50 [24, 31]: > 1 µM
growth at 0.01 µM [25]: 86%
inhibition of growth at 10 µM [26]: 74.3%
growth at 10 µM [27]: 39%
growth at 10 µM [28]: 58%
growth at 1 µM [29]: 89%
inhibition of growth at 10 µM [30]: 82.3%

Source: ChEMBL document CHEMBL2346664, “Synthesis, characterization and in vitro anticancer evaluation of novel 1,2,4-triazolin-3-one derivatives” (2013)
